Calls of active or inactive are those of the source. The rule behind the calls is not given here.
What was measured:
[1] = Selectivity index, ratio of CC50 for human HepG2A16 cells to IC50 for multidrug-resistant Plasmodium falciparum FCR-3; assay type: toxicity
Outline: (§1)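 HepG2-A16 human hepatoma cells were tested by MTT viability assay to give CC50. Blood-stage activity was measured against the multidrug-resistant P. falciparum FCR-3 strain by [3H]-hypoxanthine incorporation to give IC50. SI = CC50 HepG2 / FCR-3 IC50.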

[2] = Cytotoxicity against human HepG2A16 cells; assay type: cell-based
[3] = Cytotoxicity against human HepG2A16 cells by MTT assay; assay type: cell-based
Outline: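 MTT viability assay on HepG2-A16 cells, giving CC50 values.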

[4] = tested on: Plasmodium falciparum; experiment: Antiplasmodial activity against multidrug-resistant Plasmodium falciparum FCR-3 by [3H]-hypoxanthine incorporation assay; assay type: functional, organism-based, FCR-3/Gambia
Outline: (§2)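 Blood-stage P. falciparum 3D7 and FCR-3 were tested by a modified [3H]-hypoxanthine incorporation assay. Chloroquine was the reference in all runs.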

[5] = tested on: Plasmodium falciparum; experiment: Antiplasmodial activity against chloroquine-sensitive Plasmodium falciparum 3D7 by [3H]-hypoxanthine incorporation assay; assay type: functional, organism-based; outline: as §2
[6] = Selectivity index, ratio of CC50 for human HepG2A16 cells by MTT assay to IC50 for multidrug-resistant Plasmodium falciparum FCR-3; assay type: toxicity; outline: as §1
[7] = tested on: Plasmodium falciparum; experiment: Binding affinity to Plasmodium falciparum GRP94 nucleotide binding domain by SPR analysis
Outline: (§3)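 Purified PfHsp90 and PfGRP94 nucleotide-binding domains were amine-coupled to a CM5 chip (3000 and 7000 RU, respectively), with a blank reference surface. Seven compound concentrations (0.4 nM–1 mM) were injected in triplicate at 30 µL/min, 25 °C, in random order. Running buffer: 10 mM HEPES pH 7.4, 150 mM NaCl, 0.005% P20, 1% DMSO, 2 mM MgCl2. Kd came from double-referenced sensorgrams.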

[8] = tested on: Plasmodium falciparum; experiment: Binding affinity to Plasmodium falciparum GRP94 nucleotide binding domain at 0.5 mM by SYPRO orange dye based DSF analysis
Outline: (§4)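 Recombinant P. falciparum Hsp90 or GRP94 nucleotide-binding domain (0.05–0.2 mg/mL, optimized per protein) in 25 mM HEPES pH 7.5, 250 mM NaCl. Compound final concentration was 0.5 mM, with SYPRO Orange at 1:1000. Samples were heated from 18 to 90 °C at 1 °C/min. Tm was taken as the Boltzmann-fit inflection point. ΔTm = Tm with ligand minus Tm without, and shifts beyond ±1 °C were counted significant.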

[9] = biological target: T1, HSP90 (Plasmodium falciparum 3D7) (UniProt Q8IL32); experiment: Binding affinity to Plasmodium falciparum HSP90 nucleotide binding domain by SPR analysis; outline: as §3
T1 sequence (whole entry): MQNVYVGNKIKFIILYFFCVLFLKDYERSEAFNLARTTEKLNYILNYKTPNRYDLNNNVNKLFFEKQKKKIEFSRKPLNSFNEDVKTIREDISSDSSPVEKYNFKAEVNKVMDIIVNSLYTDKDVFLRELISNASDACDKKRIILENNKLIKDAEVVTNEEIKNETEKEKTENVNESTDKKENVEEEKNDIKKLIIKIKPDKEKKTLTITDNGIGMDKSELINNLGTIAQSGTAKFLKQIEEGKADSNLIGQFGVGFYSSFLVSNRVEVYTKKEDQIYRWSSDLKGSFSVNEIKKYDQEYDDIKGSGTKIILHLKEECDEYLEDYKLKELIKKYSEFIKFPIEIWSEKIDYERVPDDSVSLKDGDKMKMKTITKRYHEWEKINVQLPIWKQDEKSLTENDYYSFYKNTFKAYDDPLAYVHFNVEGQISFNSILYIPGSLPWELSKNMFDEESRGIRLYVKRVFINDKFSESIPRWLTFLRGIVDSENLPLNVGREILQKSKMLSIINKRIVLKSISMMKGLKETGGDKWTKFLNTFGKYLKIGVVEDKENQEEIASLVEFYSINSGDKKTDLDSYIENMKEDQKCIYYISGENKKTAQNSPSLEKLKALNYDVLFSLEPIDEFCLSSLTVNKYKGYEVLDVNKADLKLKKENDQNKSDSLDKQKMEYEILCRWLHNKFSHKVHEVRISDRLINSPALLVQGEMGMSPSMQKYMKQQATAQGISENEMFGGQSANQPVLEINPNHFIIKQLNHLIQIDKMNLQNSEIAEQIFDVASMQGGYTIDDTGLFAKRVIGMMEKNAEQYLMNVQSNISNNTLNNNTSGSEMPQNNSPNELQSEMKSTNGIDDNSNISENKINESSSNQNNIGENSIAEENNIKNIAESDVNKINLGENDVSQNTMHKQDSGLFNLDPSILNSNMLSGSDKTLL

[10] = biological target: T1, HSP90 (Plasmodium falciparum 3D7); experiment: Binding affinity to Plasmodium falciparum HSP90 nucleotide binding domain at 0.5 mM by SYPRO orange dye based DSF analysis; outline: as §4
[11] = tested on: Plasmodium berghei; experiment: Antiplasmodial activity against Plasmodium berghei ANKA infected in mouse assessed as inhibition of parasitemia at 50 mg/kg/day, po for 4 consecutive days starting from 2 hrs post infection by MSF assay relative to control; assay type: functional
Outline: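 Swiss male mice (20 ± 2 g) infected ip with 10^7 P. berghei ANKA parasitized cells (day 0). Five per group dosed orally 2 h after infection and daily on days 0–3. Test compounds at 50 mg/kg/day in water:DMSO; chloroquine diphosphate at 3 mg/kg/day; vehicle controls. Parasitemia measured on day 4 by MSF assay; survival checked daily.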

Row | Structure (SMILES) | Ratio CC50/IC50 [1] | CC50 [2] [µM] | CC50 [3] [µM] | IC50 [4] [µM] | IC50 [5] [µM] | Ratio CC50/IC50 [6] | Activity [7] | Activity [8] | Activity [9] | Activity [10] | selectivity ratio ([1]; HepG2A16 cells, read-out: Ratio CC50/IC50) | CC50 ([2]; HepG2A16 cells) [µM] | inhibition [11]
1 | O=[N+]([O-])c1ccc(N2CCC(NCCC(O)c3ccc(F)c4ccccc34)CC2)c(C(F)(F)F)c1 (single isomer, unassigned; (-)) | 32 | 4.13 | 20 | 0.87 | 1.79 | 23 | – | – | – | – | – | – | –
2 | N#Cc1ccc(N2CCC(NCCC(O)c3ccc(F)c4ccccc34)CC2)c(C(F)(F)F)c1 (single isomer, unassigned; (+)) | 58 | 79.9 | 18.8 | 0.65 | 5.72 | 29 | – | – | – | – | – | – | –
3 | OC(CCN1CCN(c2ccccc2C(F)(F)F)CC1)c1ccc(F)c2ccccc12 (single isomer, unassigned; (-)) | 308 | 61.5 | 18.2 | 0.2 | 0.88 | 91 | – | – | – | – | – | – | –
4 | N#Cc1ccc(N2CCC(NCCC(O)c3ccc(F)c4ccccc34)CC2)c(C(F)(F)F)c1 (stereo in doubt; (-)-72) | 11 | 27.8 | 11 | 0.39 | 0.28 | 28 | – | – | – | – | – | – | –
5 | COc1ccccc1N1CCN(CCC(O)c2ccc(F)cc2)CC1 (stereo in doubt; 66) | – | – | – | – | – | – | inactive | inactive | inactive | inactive | – | – | –
6 | N#Cc1ccc(N2CCC(NCCC(O)c3ccc(F)c4ccccc34)CC2)c(C(F)(F)F)c1 (stereo in doubt; 72) | – | – | – | – | – | – | inactive | inactive | inactive | inactive | – | – | –
7 | Nc1ncnc2c1ncn2[C@@H]1O[C@H](COP(=O)(O)OP(=O)(O)OP(=O)(O)O)[C@@H](O)[C@H]1O | – | – | – | – | – | – | – | Active | – | Active | – | – | –
8 | OC(CCN1CCN(c2ccccc2C(F)(F)F)CC1)c1ccc(F)c2ccccc12 (single isomer, unassigned; (+)) | – | – | 10.8 | 0.21 | 0.54 | 51 | – | – | – | – | 172 | 36.1 | –
9 | COc1ccccc1N1CCN(CCC(O)c2ccc(F)cc2)CC1 (single isomer, unassigned; (+)) | > 11.8 | – | 96 | 12.2 | 28.7 | 8 | – | – | – | – | – | > 145 | –
10 | OC(CCN1CCN(c2ccccc2C(F)(F)F)CC1)c1ccc(F)c2ccccc12 (stereo in doubt; 55) | – | – | – | – | – | – | inactive | inactive | inactive | inactive | – | – | inactive
11 | O=[N+]([O-])c1ccc(N2CCC(NCCC(O)c3ccc(F)c4ccccc34)CC2)c(C(F)(F)F)c1 (single isomer, unassigned; (+)) | 420 | 37.6 | 38.3 | 0.19 | 0.48 | 201 | – | – | – | – | – | – | –
12 | COc1ccccc1N1CCN(CCC(O)c2ccc(F)cc2)CC1 (single isomer, unassigned; (-)) | > 219.9 | – | 14.3 | 0.66 | 1.24 | 22 | – | – | – | – | – | – | –
13 | O=[N+]([O-])c1ccc(N2CCC(NCCC(O)c3ccc(F)c4ccccc34)CC2)c(C(F)(F)F)c1 (stereo in doubt; 8) | – | – | – | – | – | – | inactive | inactive | inactive | inactive | – | – | –
14 | Nc1ncnc2c1ncn2[C@@H]1O[C@H](COP(=O)(O)OP(=O)(O)O)[C@@H](O)[C@H]1O | – | – | – | – | – | – | – | Active | – | Active | – | – | –

Source: ChEMBL document CHEMBL4152256, “Structure-activity relationship of new antimalarial 1-aryl-3-susbtituted propanol derivatives: Synthesis, preliminary toxicity profiling, parasite life cycle stage studies, target exploration, and targeted delivery” (Eur J Med Chem, 2018)
